Measurements taken from the array DNA melting data of Ke et al. (doi:10.1101/2024.01.08.574731).

Legend:
[1] = melting temperature; fluorescence melt of hairpins on a sequencing array, two-state fit, raised by 9.35 °C to match UV melts; conditions: sodium 0.088 M
In short: (§1)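 To match UV melts, fitted temperatures were raised by 9.35 °C. These fits were bootstrapped two-state models that gave melting temperature and folding enthalpy, combined by inverse variance over four replicates. The input was normalised Cy3 fluorescence of library hairpins with annealed Cy3 and quencher oligos on a sequenced MiSeq flow cell, imaged in 50 mM Na-HEPES pH 8.0, 25 mM NaCl in 2.5 °C steps up to 60 °C.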

[2] = folding enthalpy; higher = less favourable; fluorescence melt of hairpins on a sequencing array, two-state fit; conditions: sodium 0.088 M
In short: as §1

Sequence | Tm [1] [°C] | folding enthalpy [2] [kcal/mol]
GATCGTCAACACGATC ((((((....)))))) | 51.5 | -32.9
GATCGTCATAACGATC ((((((....)))))) | 55 | -38.8
GATCGTCCAAACGATC ((((((....)))))) | 55.2 | -42.7
GATCGTCCCGACGATC ((((((....)))))) | 59.8 | -43.2
GATCGTCCTAACGATC ((((((....)))))) | 55.5 | -40.4
GATCGTCCTTACGATC ((((((....)))))) | 53.8 | -40.7
GATCGTCTAGACGATC ((((((....)))))) | 59.7 | -37.2
GATCGTCTGAACGATC ((((((....)))))) | 55.6 | -39.6
GATCGTGAAGACGATC ((((((....)))))) | 57 | -31.5
GATCGTGACCACGATC ((((((....)))))) | 61.3 | -38.7
GATCGTGACTACGATC ((((((....)))))) | 61.2 | -43.8
GATCGTGAGACGATC ((((((...)))))) | 54 | -33.8
GATCGTGAGGACGATC ((((((....)))))) | 53.5 | -34.1
GATCGTGATCACGATC ((((((....)))))) | 58.2 | -53
GATCGTGCAACGATC ((((((...)))))) | 67.8 | -41
GATCGTGCCAACGATC ((((((....)))))) | 66.6 | -29.7
GATCGTGCGCACGATC ((((((....)))))) | 64.6 | -51.2
GATCGTGGAAACGATC ((((((....)))))) | 61 | -32.5
GATCGTGGCCACGATC ((((((....)))))) | 62.5 | -62.6
GATCGTGGCTACGATC ((((((....)))))) | 59 | -39.3

Sequence | Tm [1] [°C] | folding enthalpy [2] [kcal/mol]
GATCGTGGGCACGATC ((((((....)))))) | 56.8 | -40.1
GATCGTGGGTACGATC ((((((....)))))) | 55.3 | -37.6
GATCGTGGTACGATC ((((((...)))))) | 58.2 | -34.7
GATCGTGGTTACGATC ((((((....)))))) | 58.3 | -40.3
GATCGTGTAACGATC ((((((...)))))) | 63.5 | -48.1
GATCGTGTATACGATC ((((((....)))))) | 62.1 | -46
GATCGTGTCCACGATC ((((((....)))))) | 60.3 | -45.8
GATCGTGTTACGATC ((((((...)))))) | 56.9 | -35.6
GATCGTGTTGACGATC ((((((....)))))) | 57.4 | -29.3
GATCGTGTTTACGATC ((((((....)))))) | 57.5 | -41.4
GATCGTTAATACGATC ((((((....)))))) | 54.6 | -36.3
GATCGTTACACGATC ((((((...)))))) | 58.4 | -36.1
GATCGTTAGAACGATC ((((((....)))))) | 55.2 | -34.7
GATCGTTAGCACGATC ((((((....)))))) | 51.4 | -32.3
GATCGTTAGGACGATC ((((((....)))))) | 55.2 | -37.9
GATCGTTAGTACGATC ((((((....)))))) | 53.2 | -47.3
GATCGTTATCACGATC ((((((....)))))) | 52.7 | -42
GATCGTTGCACGATC ((((((...)))))) | 60.7 | -38.6
GATCGTTGCGACGATC ((((((....)))))) | 60.7 | -41.2
GATCGTTGGACGATC ((((((...)))))) | 54.8 | -35.1
